Bioassay records (PubChem BioAssay)
This is one part of a sample in which hits are shown more often than they occur.
TLR4 MyD88 comp – inhibitors of human TLR4-MyD88 binding. 200,000 compounds, 0.18% hits. AID 861. HeLa CL3-4 TLR4/MyD88 BLA complementation, FRET ratio. inhibition, % at 8.4 µM; in the data active = inhibition above about 25%;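 note: 0% = vehicle and 100% = reference inhibitor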
NOD2 RIPK2 PPI – inhibitors of human NOD2-RIPK2 interaction; CHO BLA complementation NOD2-RIPK2, CCF4 ratio; inhibition, % at 4.98 µM; 360,000 compounds, 0.38% hits; AID 624267; O43353; in the data active = inhibition above about 21%;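 note: 0% = vehicle only and 100% = reference blocker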
CHOP inh – CHOP inhibition in unfolded protein response; CHO-K1 CHOP-promoter luciferase, tunicamycin-induced, 15-18 h; inhibition, % at 10 µM; 220,000 compounds, 3.8% hits; AID 2732;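 active = compounds that reduced the stress-induced luciferase reporter signal by more than about 70% of percent inhibition, limit read from the data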;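 note: 0% = tunicamycin plus vehicle and 100% = wells without tunicamycin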
CHOP UPR activ – activators of apoptotic arm of unfolded protein response (CHOP) | activation, % at 10 µM | 330,000 compounds, 0.34% hits | CHO-CHOP luciferase reporter, UPR activation, luminescence; percent of tunicamycin response over DMSO baseline;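 active = at 10 µM dose, activation of 40% or more, normalized to positive control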;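 note: 100% = tunicamycin at 10 µg/mL and 0% = DMSO alone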
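Assay system: CHO cells with stable CHOP pathway luciferase reporter; Buffer or medium: F12 plus 10% serum; Times: 16-18 h cell attachment, then 6 h compound exposure, 37 °C; Signal: luciferase luminescence; Read-out basis: percent activation relative to tunicamycin control; Control set: tunicamycin high control, DMSO low control.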
UPR XBP1 act – activators of adaptive arm of unfolded protein response (XBP1); CHO-XBP1 luciferase reporter, IRE1-XBP1 UPR activation, luminescence; percent of tunicamycin response, DMSO as zero; activation, % at 20 µM; 330,000 compounds, 0.33% hits; AID 463104;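 active = versus positive control, 20 µM dose yields 30% or more activation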;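 note: 100% = tunicamycin at 10 µg/mL and 0% = DMSO only wells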
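Test system: CHO-XBP1 luciferase reporter cells | Buffer or medium: Serum-containing F12 medium, 10% FBS | Schedule: 6 h compound exposure at 37 °C, 5% CO2 | Detection: Steady-Glo luciferase glow luminescence, 10 min after reagent addition | Read-out basis: Activation, % of tunicamycin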
TLR9-MyD88 block – blocks human TLR9 binding to MyD88; Q9NR96+Q99836; CHO BLA complementation TLR9-MyD88, CCF4 FRET ratio; inhibition, % at 4.98 µM; 340,000 compounds, 0.21% hits; AID 504734;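 active = inhibition above the mean over all tested compounds plus 3 SD, cut at about 21% in these data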;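 note: 0% = DMSO only wells and 100% = clavulanate BLA inhibitor control wells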
Target sequence (Q99836 whole entry, looked up): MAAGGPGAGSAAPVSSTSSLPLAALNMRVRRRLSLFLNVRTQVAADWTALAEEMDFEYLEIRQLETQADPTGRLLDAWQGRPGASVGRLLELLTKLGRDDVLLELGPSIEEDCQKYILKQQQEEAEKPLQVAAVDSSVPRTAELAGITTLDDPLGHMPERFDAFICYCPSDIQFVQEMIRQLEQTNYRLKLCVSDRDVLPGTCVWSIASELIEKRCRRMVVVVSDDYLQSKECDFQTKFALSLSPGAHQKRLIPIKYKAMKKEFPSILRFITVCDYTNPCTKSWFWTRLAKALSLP
Target sequence (Q9NR96 whole entry, looked up): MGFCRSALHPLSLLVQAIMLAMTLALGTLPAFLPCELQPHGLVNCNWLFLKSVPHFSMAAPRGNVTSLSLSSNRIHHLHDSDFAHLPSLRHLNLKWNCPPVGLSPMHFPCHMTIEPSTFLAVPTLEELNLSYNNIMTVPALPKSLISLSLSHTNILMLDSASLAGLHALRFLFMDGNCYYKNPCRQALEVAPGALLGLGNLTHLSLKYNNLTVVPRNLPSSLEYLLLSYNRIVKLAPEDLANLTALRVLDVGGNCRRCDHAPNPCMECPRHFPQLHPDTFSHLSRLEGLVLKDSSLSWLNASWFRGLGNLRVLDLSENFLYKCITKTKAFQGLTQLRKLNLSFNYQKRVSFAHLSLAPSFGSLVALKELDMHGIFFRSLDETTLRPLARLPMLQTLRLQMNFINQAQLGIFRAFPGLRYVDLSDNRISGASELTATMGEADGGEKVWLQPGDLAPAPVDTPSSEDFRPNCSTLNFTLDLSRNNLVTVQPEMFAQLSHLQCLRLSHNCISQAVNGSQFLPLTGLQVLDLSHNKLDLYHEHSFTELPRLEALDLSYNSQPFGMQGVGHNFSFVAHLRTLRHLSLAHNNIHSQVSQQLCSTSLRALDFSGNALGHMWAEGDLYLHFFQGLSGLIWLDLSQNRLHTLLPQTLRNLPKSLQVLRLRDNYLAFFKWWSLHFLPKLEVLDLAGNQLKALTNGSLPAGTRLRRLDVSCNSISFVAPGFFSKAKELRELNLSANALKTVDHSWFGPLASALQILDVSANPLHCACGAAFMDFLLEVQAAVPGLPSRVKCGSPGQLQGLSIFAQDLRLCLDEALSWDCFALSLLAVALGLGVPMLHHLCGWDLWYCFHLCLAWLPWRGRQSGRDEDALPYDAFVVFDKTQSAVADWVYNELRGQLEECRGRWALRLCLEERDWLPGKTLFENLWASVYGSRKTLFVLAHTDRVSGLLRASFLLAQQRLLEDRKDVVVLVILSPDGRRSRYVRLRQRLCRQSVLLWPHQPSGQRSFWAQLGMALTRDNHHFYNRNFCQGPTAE
UPR XBP1 confirm – adaptive UPR (XBP1) activation, confirmed; shares compounds with UPR XBP1 act; CHO-XBP1 IRE1-XBP1 luciferase reporter, luminescence; activation, % at 20 µM; 1,000 compounds, 63% hits; AID 485299;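 active = reporter signal at least 30% of the positive control's activation in two or more of four replicate wells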;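 note: plate controls were DMSO negative control for no effect and tunicamycin 10 µg/mL positive control for full effect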
Numbers without * were called inactive; . = no result shown.

SMILES | TLR4 MyD88 comp | NOD2 RIPK2 PPI | CHOP inh | CHOP UPR activ | UPR XBP1 act | TLR9-MyD88 block | UPR XBP1 confirm
CN1CCCN(Cc2ccccc2Br)CC1 | . | 7.5 | . | -0.1 | -3.5 | -2.3 | .
O=c1c2ccccc2nc(COc2ccccc2)n1/N=C/c1ccc(O)c(O)c1 | . | -0.5 | -7.5 | 3.1 | 31.5* | -6.3 | 23.6
CCOC(=O)C1=C(O)/C(=C/c2cc(OC)c(OC)c(OC)c2)SC1=Nc1ccc(OC)cc1 | -3.4 | -1.3 | 31.4 | 3.7 | 35.9* | -2.3 | 17.8
CCOc1cccc2sc(N(CCCN(C)C)C(=O)c3ccc(S(=O)(=O)N4CCc5ccccc5C4)cc3)nc12 | . | 11.6 | . | 26.8 | 34.7* | 4.4 | 14.1
CCN1C(=O)/C(=C2/Sc3ccc(OC)cc3N2C)SC1=Nc1cccc(O)c1 | -0.9 | -4.7 | 35.0 | 17.6 | 69.6* | -12.3 | 18.3
Cc1ccc(S(=O)(=O)N2CCN(C(=O)C(O)c3ccccc3)CC2)cc1 (centres undefined) | . | -5.2 | . | . | . | . | .
CCOC(=O)CN1C(=O)Nc2ccc(Br)cc2C1c1ccccc1 (centres undefined) | -7.1 | -1.4 | 28.2 | -1.0 | 1.6 | 5.5 | .
COc1ccc(Cl)cc1NC(=O)CCS(=O)(=O)c1ccc(C)cc1 | . | 5.8 | . | -1.2 | -4.5 | -10.1 | .
CCOC(=O)c1c(C)[nH]c(C(=O)COc2ccc3ccc(=O)oc3c2)c1C | . | -6.8 | . | -0.2 | 41.1* | -5.9 | 2.9
COc1cccc(N2C(=NC(=O)C3CCCCC3)SC3CS(=O)(=O)CC32)c1 (centres undefined) | . | -5.4 | . | 3.5 | -0.4 | 0.1 | .
O=C(NCc1ccccn1)NC12CC3CC(CC(C3)C1)C2 | 1.9 | -10.2 | 10.8 | 3.3 | 4.6 | -9.5 | .
O=C(NCCC1=CCCCC1)C(=O)NCC(c1ccco1)N1CCN(c2ccc(F)cc2)CC1 (centres undefined) | -5.8 | 1.0 | 87.8* | 2.0 | 31.3* | 3.4 | 56.2*
COc1ccc(C(=O)N/N=C/c2ccccn2)cc1OC | -3.2 | -1.6 | 23.1 | 1.9 | 2.1 | -0.6 | .
CN(C)c1ccc(C=c2c3ccccc3n3c2cc(-c2ccccc2)[n+]3C)cc1 | . | 13.1 | . | . | . | -11.8 | .
C=CCn1c(SCc2nc3ccccc3c(=O)[nH]2)nc2sc3c(c2c1=O)CCCC3 | . | . | -12.4 | 0.1 | 131.5* | . | -1.3
O=C(CCl)Nc1ccccc1Sc1ccc(Cl)cc1 | -3.7 | -0.3 | -25.7 | 25.4 | 45.1* | -1.4 | 7.4
NC(=O)CC(NC(=O)c1ccc(Br)cc1)c1ccc(NCCc2ccc(F)cc2)c([N+](=O)[O-])c1 (centres undefined) | . | 9.1 | 22.5 | -2.1 | 1.9 | 1.1 | .
CC1(c2ccccc2Cl)NC(=O)N(CC(=O)Nc2ccc3c(c2)OCO3)C1=O (centres undefined) | 3.5 | -5.8 | -17.5 | -0.7 | -1.9 | 5.3 | .
O=C1CCCN1C(=O)CSc1ncnc2sccc12 | . | 2.3 | . | 5.4 | -0.9 | 1.6 | .
Cc1ccc(CNC(=O)c2ccc3c(=O)n4c(-c5ccc(C)cc5)csc4nc3c2)cc1 | . | -2.4 | 79.1* | 7.0 | 46.3* | -1.6 | 120.0*
Cc1nc(NC(=O)CSc2ccc(-c3nc4ccccc4[nH]3)cn2)sc1C | 8.5 | 3.9 | 41.7 | 11.0 | 53.8* | 3.3 | 85.0*
Cc1noc(C)c1C(=O)N1CCC(C(=O)c2ccccc2)CC1 | . | -7.8 | 3.1 | -3.5 | -2.5 | 4.6 | .
Fc1cccc(CN2CCN(Cc3nc(CCc4ccccc4)no3)CC2)c1 | -4.6 | -4.3 | 18.5 | 0.6 | 2.0 | -4.7 | .
O=C(CN1CCCCC1)Nc1c2c(nc3ccccc13)N(c1ccccc1)CC2 | -0.1 | 3.3 | 86.0* | 3.4 | 56.2* | 9.5 | 28.7
C=CCn1c(SCC(=O)c2cc(C)n(C(C)COC)c2C)nc2sc(C)c(C)c2c1=O (centres undefined) | -1.1 | 1.0 | 12.3 | 0.3 | -2.2 | -6.4 | .
SMILES | TLR4 MyD88 comp | NOD2 RIPK2 PPI | CHOP inh | CHOP UPR activ | UPR XBP1 act | TLR9-MyD88 block | UPR XBP1 confirm
Cc1c(O)ccc(/C=N/Nc2nc(-c3cccnc3)nc3ccccc23)c1O | . | -10.7 | 24.0 | 8.5 | 36.1* | 0.7 | 28.3
O=C(NCCOc1ccccc1F)c1cc(F)c(F)cc1Cl | 6.2 | -4.3 | -14.3 | 0.0 | -2.7 | 4.1 | .
CCOC(=O)c1cc2c(ccn2-c2ccc(F)cc2)n1CC(=O)N1CCN(C(=O)c2ccco2)CC1 | -4.8 | -7.8 | -62.0 | 0.3 | 44.9* | 5.7 | 11.2
CC(=O)c1c(N2CCOCC2)nc2ccc(Br)cc2c1-c1ccccc1 | . | -20.1 | -16.6 | -0.2 | 6.8 | . | .
Cc1ccc2cc(CN(Cc3ccccc3)Cc3nnnn3C3CCCC3)c(=O)[nH]c2c1 | -1.8 | -2.2 | 47.3 | 0.5 | -5.7 | -2.8 | .
Cc1ccc(/C=C2/Sc3ccc(C(=O)NCc4ccccn4)cc3NC2=O)cc1 | . | -10.3 | . | 7.1 | 32.0* | 2.0 | 0.4
O=C(Nc1nc2ccc(Cl)cc2s1)c1ccc(N2CCCCC2)c([N+](=O)[O-])c1 | -30.4 | -11.8 | -8.5 | 30.3 | 33.2* | 2.1 | 82.8*
CCCCCOCC(O)CCC(=O)NN (centres undefined) | -4.0 | -10.1 | 7.9 | -2.3 | 34.4* | -2.8 | -2.8
COc1ccc(CNCc2ccco2)cc1OCc1ccccc1 | -0.4 | -0.8 | 18.0 | 3.3 | -4.2 | 7.9 | .
CCN(c1ccc(OC)cc1)S(=O)(=O)c1nnc(NC(=O)COc2ccccc2)s1 | . | -3.5 | . | 0.2 | -2.8 | 0.5 | .
CC1(C)Cc2nc3oc4c(=O)n(CC(=O)Nc5cccc(Cl)c5)cnc4c3cc2CO1 | . | 2.2 | -17.4 | 11.1 | 59.0* | -5.3 | 20.2
COc1ccc(S(=O)(=O)N2CCN(S(=O)(=O)c3ccc4c(c3)OCCO4)CC2)cc1 | 3.6 | 1.6 | -31.7 | -1.8 | 37.6* | -0.2 | 14.4
CN1CCN(C(=O)CSc2nc(-c3cccs3)ccc2C#N)CC1 | 11.7 | -11.6 | -4.3 | 1.5 | 0.4 | -11.7 | .
CCc1ccc2[nH]c3nc(SCc4nnc(-c5ccc(C)cc5)o4)nnc3c2c1 | -14.1 | -9.8 | 28.5 | 10.4 | 94.8* | -0.2 | 93.1*
CC(C)(C)c1ccc(OCc2nc(-c3ccccn3)no2)c(Br)c1 | -5.8 | 0.2 | 68.3 | 5.0 | -1.6 | -1.1 | .
COc1ccc(-c2cc(C(=O)Nc3cc(OC)cc(C(=O)Nc4cccc(C(F)(F)F)c4)c3)[nH]n2)cc1 | . | 4.4 | 22.7 | 29.5 | 36.6* | -4.0 | 17.9
Cc1cnc(Nc2nc3ccccc3o2)nc1C(=O)Nc1cccc(C(F)(F)F)c1 | 9.9 | 1.7 | 91.1* | 2.5 | 45.3* | -4.2 | 9.3
N#Cc1ccc(-c2ccc(F)cc2)nc1Oc1ccc(Cl)c(Cl)c1 | 4.5 | -46.5 | 31.1 | 26.2 | 37.7* | -5.0 | 6.0
